Experimental data reported in ChEMBL document CHEMBL4033702, “Challenges in the development of an M4 PAM preclinical candidate: The discovery, SAR, and in vivo characterization of a series of 3-aminoazetidine-derived amides” (Bioorg Med Chem Lett, 2017).

Experiments:
Brain [1] = assay: Drug level in Sprague-Dawley rat brain at 3 mg/kg, po; format: ADME, organism-based; conditions: in vivo, read-out: Drug uptake
Rattus norvegicus = assay: Reversal of amphetamine-induced hyperlocomotion in Sprague-Dawley rat at 0.3 mg/kg, po pretreated 30 mins post habituation in the chamber followed by amphetamine injection after 30 mins measured after 60 mins; format: functional
Method in brief: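 Male Sprague-Dawley rats, n = 6–24 per dose group, were habituated in the chamber for 30 min. The compound or vehicle (10% tween-80 in water, v/v) was then given orally. Amphetamine 0.75 mg/kg was injected subcutaneously 30 min later. Total ambulations over t = 60–120 min gave % reversal of AHL, reported as mean ± SEM.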

[2] = target: T1, Muscarinic acetylcholine receptor M4 (Homo sapiens) (UniProt P08173); assay: Positive allosteric modulation of human M4 receptor expressed in CHO cells co-expressing Gqi5 assessed as increase in acetylcholine-induced calcium mobilization relative to acetylcholine; format: functional, cell-based
T1 sequence (whole entry): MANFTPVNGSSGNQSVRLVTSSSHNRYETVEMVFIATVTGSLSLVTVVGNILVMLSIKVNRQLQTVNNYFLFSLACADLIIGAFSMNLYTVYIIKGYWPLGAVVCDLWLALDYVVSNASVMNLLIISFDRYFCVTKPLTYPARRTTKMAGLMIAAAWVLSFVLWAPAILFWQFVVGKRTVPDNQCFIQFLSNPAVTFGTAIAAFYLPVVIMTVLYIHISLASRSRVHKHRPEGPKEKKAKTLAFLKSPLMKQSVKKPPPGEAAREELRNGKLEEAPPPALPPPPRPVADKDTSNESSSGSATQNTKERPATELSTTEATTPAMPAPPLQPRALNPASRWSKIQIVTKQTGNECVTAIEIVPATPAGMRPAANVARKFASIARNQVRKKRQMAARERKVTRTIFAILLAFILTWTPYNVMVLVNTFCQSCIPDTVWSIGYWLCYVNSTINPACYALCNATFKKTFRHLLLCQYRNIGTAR
Method in brief: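 Calcium mobilization in CHO cells stably co-expressing hM4 and Gqi5, tested in the presence of a fixed EC20 concentration of acetylcholine. Values are means of three independent experiments, each run in triplicate.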

[3] = target: T2, Muscarinic acetylcholine receptor M4 (Rattus norvegicus) (UniProt P08485); assay: Activity at rat M4 receptor assessed as acetylcholine-induced calcium mobilization; format: functional
T2 sequence (whole entry): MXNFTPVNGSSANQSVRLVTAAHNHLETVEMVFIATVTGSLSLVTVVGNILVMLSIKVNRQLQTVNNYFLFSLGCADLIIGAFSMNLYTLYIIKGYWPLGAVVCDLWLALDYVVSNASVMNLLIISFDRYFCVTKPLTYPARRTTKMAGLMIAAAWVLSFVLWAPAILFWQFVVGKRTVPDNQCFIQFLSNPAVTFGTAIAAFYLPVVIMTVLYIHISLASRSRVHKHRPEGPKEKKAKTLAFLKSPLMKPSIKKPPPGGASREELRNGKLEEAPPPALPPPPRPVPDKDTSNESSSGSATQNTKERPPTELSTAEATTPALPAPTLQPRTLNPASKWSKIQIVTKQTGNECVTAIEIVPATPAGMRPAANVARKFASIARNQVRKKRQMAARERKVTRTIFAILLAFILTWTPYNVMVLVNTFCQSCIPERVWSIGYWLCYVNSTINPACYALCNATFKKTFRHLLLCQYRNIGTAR
Method in brief: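 Ca2+ mobilization read-out. Acetylcholine concentration-response curves were run in the presence of the PAM to measure the fold-shift. An operational model was fitted to derive the PAM's affinity (KB) and cooperativity (αβ).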

Brain [4] = assay: Drug level in Sprague-Dawley rat brain at 10 mg/kg, po; format: ADME, organism-based; conditions: in vivo, read-out: Drug uptake
[5] = target: T1, Muscarinic acetylcholine receptor M4 (Homo sapiens); assay: Activity at human M4 receptor assessed as acetylcholine-induced calcium mobilization; format: functional
[6] = Clearance in iv or po dosed Sprague-Dawley rat; format: ADME, organism-based; conditions: in vivo
Method in brief: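 IV and PO pharmacokinetics in male Sprague-Dawley rats, n = 1–3. The oral dose was a 2–3 mg/kg solution. Plasma clearance, Vss and oral bioavailability were determined.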

Cytochrome P450 3A4 = Cytochrome P450 3A4 (Homo sapiens, UniProt P08684); assay: Inhibition of CYP3A4 (unknown origin); format: ADME
Sequence of Cytochrome P450 3A4 (P08684 whole entry): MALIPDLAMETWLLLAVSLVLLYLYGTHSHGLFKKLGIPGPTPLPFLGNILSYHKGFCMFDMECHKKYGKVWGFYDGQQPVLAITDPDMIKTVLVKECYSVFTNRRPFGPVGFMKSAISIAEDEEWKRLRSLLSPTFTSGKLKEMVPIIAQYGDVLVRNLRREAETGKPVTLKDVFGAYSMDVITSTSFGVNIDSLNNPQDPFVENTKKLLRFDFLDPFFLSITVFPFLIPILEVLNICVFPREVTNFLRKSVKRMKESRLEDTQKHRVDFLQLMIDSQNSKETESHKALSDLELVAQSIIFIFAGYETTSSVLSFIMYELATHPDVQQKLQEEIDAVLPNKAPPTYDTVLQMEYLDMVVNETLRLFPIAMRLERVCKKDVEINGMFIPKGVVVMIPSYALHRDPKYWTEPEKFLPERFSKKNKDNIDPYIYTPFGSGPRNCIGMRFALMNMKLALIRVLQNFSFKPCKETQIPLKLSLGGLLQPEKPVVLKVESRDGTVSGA

Brain [7] = assay: Drug level in Sprague-Dawley rat brain at 1 mg/kg, po; format: ADME, organism-based; conditions: in vivo, read-out: Drug uptake
Cytochrome P450 2C19 [8] = target: T3, Cytochrome P450 2C19 (Homo sapiens, UniProt P33261); assay: Time-dependent inhibition of CYP2C19 (unknown origin); format: ADME
T3 sequence (P33261 whole entry): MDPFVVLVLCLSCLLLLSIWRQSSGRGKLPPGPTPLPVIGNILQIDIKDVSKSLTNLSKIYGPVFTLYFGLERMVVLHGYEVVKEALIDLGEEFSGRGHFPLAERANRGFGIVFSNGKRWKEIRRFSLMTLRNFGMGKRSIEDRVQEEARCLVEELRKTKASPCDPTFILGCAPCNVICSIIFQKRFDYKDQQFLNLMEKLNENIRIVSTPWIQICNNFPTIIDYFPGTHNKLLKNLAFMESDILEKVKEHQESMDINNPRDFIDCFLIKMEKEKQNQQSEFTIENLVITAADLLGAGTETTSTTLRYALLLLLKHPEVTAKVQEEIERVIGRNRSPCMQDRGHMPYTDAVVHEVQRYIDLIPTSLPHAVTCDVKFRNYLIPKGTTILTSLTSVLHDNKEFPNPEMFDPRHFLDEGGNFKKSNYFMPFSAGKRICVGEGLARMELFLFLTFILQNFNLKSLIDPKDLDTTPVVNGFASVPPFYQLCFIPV

[9] = target: Sodium-dependent dopamine transporter (Homo sapiens, UniProt Q01959); assay: Displacement of [3H]BTCP from human recombinant dopamine transporter expressed in CHO cells; format: cell-based
Sequence of Sodium-dependent dopamine transporter (Q01959 whole entry): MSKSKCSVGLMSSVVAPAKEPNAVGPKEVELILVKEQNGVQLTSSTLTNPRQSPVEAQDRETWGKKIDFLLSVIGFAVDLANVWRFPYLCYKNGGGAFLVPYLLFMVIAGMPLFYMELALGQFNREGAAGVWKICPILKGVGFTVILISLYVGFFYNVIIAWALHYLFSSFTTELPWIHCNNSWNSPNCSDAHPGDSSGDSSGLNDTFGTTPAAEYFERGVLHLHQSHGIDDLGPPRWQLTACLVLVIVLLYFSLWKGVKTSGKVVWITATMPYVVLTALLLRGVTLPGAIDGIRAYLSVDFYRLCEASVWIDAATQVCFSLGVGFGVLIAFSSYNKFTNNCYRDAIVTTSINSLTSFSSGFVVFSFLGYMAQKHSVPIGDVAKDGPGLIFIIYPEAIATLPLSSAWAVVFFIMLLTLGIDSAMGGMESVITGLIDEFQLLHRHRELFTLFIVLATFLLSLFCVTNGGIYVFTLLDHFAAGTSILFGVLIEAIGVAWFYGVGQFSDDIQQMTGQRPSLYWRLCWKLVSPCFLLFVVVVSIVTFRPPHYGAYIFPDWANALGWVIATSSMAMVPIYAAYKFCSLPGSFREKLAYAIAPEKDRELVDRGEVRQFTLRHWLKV

Cytochrome P450 2C19 [10] = target: T3, Cytochrome P450 2C19; assay: Inhibition of CYP2C19 (unknown origin); format: ADME

## Cc1nnc2sc(C(=O)NC3CN(c4cccc(F)c4F)C3)c(N)c2c1C
Brain [1]
  concentration: 510 nM
Rattus norvegicus
  Activity: 43%
[2]
  %max: 88%
[3]
  Kb: 120 nM
Brain [4]
  concentration: 820 nM
[5]
  Kb: 2000 nM
[6]
  clearance: 16 mL/min/kg
Cytochrome P450 3A4
  IC50: 11000 nM
Brain [7]
  concentration: 140 nM
Cytochrome P450 2C19 [8]
  TDI: Not Active
[9]
  IC50: 450 nM
Cytochrome P450 2C19 [10]
  IC50: 6300 nM
